Converted amounts (≈) assume the structure as drawn.
Legend:
Cytochrome P450 2C9 = Cytochrome P450 2C9 (Homo sapiens, UniProt P11712); test: Inhibition of CYP2C9 in supersomes (unknown origin) using MFC as substrate after 30 mins; assay type: ADME
Cytochrome P450 1A2 = target: T1, Cytochrome P450 1A2 (Homo sapiens, UniProt P05177); test: Inhibition of CYP1A2 in supersomes (unknown origin) using CEC as substrate after 30 mins; assay type: ADME
T1 sequence (P05177 whole entry): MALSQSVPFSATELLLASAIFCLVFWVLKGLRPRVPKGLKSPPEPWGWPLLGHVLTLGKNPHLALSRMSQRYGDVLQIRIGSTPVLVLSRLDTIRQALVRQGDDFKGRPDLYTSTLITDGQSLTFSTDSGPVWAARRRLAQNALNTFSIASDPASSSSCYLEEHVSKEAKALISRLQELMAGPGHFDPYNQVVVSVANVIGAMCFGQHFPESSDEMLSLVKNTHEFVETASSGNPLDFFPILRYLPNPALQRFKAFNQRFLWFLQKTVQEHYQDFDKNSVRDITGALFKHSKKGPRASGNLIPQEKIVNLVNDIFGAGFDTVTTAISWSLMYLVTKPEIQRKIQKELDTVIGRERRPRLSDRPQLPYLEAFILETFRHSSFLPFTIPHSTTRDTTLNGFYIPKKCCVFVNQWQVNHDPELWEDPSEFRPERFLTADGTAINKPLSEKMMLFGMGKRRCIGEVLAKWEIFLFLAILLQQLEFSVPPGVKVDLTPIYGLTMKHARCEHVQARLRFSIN

[1] = Permeability of the compound at pH 7.4 by PAMPA; assay type: ADME; conditions: read-out: permeability
[2] = Solubility of the compound at pH 7.4; assay type: physicochemical; conditions: buffer
[3] = Cmax in SCID mouse at 25 mg/kg, ip; assay type: ADME, organism-based; parameters: dose 25 mg/kg, route intraperitoneal; conditions: in vivo
Procedure, shortened: (§1)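 Mice were dosed at 25 mg/kg by the IP or the PO route. Drug levels were measured in plasma, and Cmax (µg/mL) and AUC (µg h/mL) were derived for each route.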

[4] = AUC in SCID mouse at 25 mg/kg, ip; assay type: ADME, organism-based; parameters: dose 25 mg/kg, route intraperitoneal; conditions: plasma; procedure, shortened: as §1
[5] = Cmax in SCID mouse at 25 mg/kg, po; assay type: ADME, organism-based; parameters: dose 25 mg/kg, route oral; conditions: in vivo; procedure, shortened: as §1
[6] = AUC in SCID mouse at 25 mg/kg, po; assay type: ADME, organism-based; parameters: dose 25 mg/kg, route oral; conditions: plasma; procedure, shortened: as §1
[7] = Antitumor activity against human HCT116 cells xenografted in SCID mouse assessed as tumor growth inhibition at 12.5 mg/kg, ip qd for 18 days; assay type: functional; conditions: HCT-116, ip, 432 h, route intraperitoneal, read-out: TGI
Procedure, shortened: (§2)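 Mice bore HCT116 tumour xenografts. Arms were dosed IP at 12.5 or 25 mg/kg QD, or at 12.5 mg/kg BID. The reference arm received 5-fluorouracil IP at 15 mg/kg daily. Tumour volume was compared with a negative control group to give percent tumour growth inhibition. Body weight was monitored in all arms.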

[8] = Antitumor activity against human HCT116 cells xenografted in SCID mouse assessed as tumor growth inhibition at 25 mg/kg, ip qd for 18 days; assay type: functional; conditions: HCT-116, ip, 432 h, route intraperitoneal, read-out: TGI; procedure, shortened: as §2
[9] = Antitumor activity against human HCT116 cells xenografted in SCID mouse assessed as tumor growth inhibition at 12.5 mg/kg, ip bid for 18 days; assay type: functional; conditions: HCT-116, ip, 432 h, route intraperitoneal, read-out: TGI; procedure, shortened: as §2
Mus musculus [10] = test: Toxicity in SCID mouse assessed as body weight loss at 12.5 mg/kg, ip qd for 18 days; assay type: organism-based; parameters: dose 12.5 mg/kg, route intraperitoneal; conditions: in vivo, 432 h; procedure, shortened: as §2
Mus musculus [11] = test: Toxicity in SCID mouse assessed as body weight loss at 12.5 mg/kg, ip bid for 18 days; assay type: organism-based; parameters: dose 12.5 mg/kg, route intraperitoneal; conditions: in vivo, 432 h; procedure, shortened: as §2
Mus musculus [12] = test: Toxicity in SCID mouse assessed as body weight loss at 15 mg/kg, ip qd for 5 days; assay type: organism-based; parameters: dose 15 mg/kg, route intraperitoneal; conditions: in vivo, 120 h; procedure, shortened: as §2
Mus musculus [13] = test: Toxicity in SCID mouse assessed as mortality at 25 mg/kg, ip bid for 18 days; assay type: organism-based; parameters: dose 25 mg/kg, route intraperitoneal; conditions: in vivo, 432 h
HCT-116 = test: Antitumor activity against human HCT116 cells xenografted in SCID mouse assessed as tumor growth inhibition administered ip qd for 18 days; assay type: functional, organism-based; procedure, shortened: as §2
MDA-MB-468 = test: Growth inhibition of human MDA-MB-468 cells after 5 days by SRB assay; assay type: functional; conditions: MDA-MB-468, 120 h
[14] = target: Serine/threonine-protein kinase PLK2 (Homo sapiens, UniProt Q9NYY3); test: Inhibition of PLK2 (unknown origin) by FRET-based homogenous assay
Chain of Serine/threonine-protein kinase PLK2 (Q9NYY3 whole entry): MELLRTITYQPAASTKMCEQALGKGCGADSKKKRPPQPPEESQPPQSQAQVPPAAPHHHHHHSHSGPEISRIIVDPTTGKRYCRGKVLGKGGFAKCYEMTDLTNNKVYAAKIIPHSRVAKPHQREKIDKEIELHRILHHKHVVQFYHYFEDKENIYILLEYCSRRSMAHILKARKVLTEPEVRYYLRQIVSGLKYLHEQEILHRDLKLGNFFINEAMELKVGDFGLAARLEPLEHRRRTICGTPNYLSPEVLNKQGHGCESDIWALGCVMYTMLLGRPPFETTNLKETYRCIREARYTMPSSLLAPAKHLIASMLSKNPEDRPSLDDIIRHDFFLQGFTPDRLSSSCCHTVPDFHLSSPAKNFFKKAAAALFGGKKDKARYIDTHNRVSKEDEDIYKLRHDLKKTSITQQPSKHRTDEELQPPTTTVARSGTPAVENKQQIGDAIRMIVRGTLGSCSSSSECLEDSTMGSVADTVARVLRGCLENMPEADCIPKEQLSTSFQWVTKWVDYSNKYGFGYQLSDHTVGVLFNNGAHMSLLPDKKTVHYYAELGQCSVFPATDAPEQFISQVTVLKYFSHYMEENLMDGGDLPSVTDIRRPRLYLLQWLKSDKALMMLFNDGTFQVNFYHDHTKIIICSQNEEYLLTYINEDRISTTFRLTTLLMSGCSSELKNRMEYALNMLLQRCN

[15] = target: Serine/threonine-protein kinase PLK3 (Homo sapiens, UniProt Q9H4B4); test: Inhibition of PLK3 (unknown origin) by FRET-based homogenous assay
Chain of Serine/threonine-protein kinase PLK3 (Q9H4B4 whole entry): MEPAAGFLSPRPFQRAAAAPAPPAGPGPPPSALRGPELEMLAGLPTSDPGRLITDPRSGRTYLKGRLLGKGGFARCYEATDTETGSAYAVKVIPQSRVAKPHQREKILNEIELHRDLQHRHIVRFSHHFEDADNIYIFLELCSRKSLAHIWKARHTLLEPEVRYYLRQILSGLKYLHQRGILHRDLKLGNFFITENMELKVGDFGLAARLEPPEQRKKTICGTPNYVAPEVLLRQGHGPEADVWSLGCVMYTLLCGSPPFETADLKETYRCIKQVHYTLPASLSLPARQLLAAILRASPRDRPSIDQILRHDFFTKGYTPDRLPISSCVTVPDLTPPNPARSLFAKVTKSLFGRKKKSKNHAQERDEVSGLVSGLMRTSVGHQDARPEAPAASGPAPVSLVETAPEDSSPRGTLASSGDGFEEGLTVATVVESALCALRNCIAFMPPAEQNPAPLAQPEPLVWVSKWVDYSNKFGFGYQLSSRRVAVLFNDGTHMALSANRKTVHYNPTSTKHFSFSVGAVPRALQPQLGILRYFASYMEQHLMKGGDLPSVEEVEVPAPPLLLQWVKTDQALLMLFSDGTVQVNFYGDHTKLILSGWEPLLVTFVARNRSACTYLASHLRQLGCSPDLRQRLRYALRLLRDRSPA

Chain of Cytochrome P450 2C9 (P11712 whole entry): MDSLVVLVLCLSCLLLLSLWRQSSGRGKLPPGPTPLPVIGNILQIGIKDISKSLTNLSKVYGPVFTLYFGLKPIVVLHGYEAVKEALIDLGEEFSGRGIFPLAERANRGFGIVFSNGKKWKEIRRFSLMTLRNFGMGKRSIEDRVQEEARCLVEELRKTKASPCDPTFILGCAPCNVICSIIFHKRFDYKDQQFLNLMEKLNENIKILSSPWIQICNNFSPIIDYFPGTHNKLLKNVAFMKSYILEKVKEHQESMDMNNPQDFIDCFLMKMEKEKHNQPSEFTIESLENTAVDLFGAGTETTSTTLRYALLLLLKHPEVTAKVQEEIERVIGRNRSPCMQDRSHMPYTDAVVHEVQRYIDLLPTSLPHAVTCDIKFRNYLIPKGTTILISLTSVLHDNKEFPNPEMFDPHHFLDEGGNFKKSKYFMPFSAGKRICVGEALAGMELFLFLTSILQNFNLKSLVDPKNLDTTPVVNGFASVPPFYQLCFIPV

IC50 [14] | IC50 [15] | SMILES | IC50 (Cytochrome P450 2C9) | IC50 (Cytochrome P450 1A2) | Papp [1] | solubility [2] | Cmax [3] | AUC [4] | Cmax [5] | AUC [6] | inhibition in vivo at 12.5 mg/kg [7] | inhibition in vivo at 25 mg/kg [8] | inhibition in vivo at 12.5 mg/kg [9] | Activity (Mus musculus [10]) | Activity (Mus musculus [11]) | Activity (Mus musculus [12]) | Activity (Mus musculus [13]) | TGI (HCT-116) | GI50 (MDA-MB-468)
– | – | CCc1ccccc1C(C(=O)Nc1ccc2[nH]nc(-c3cccc(S(N)(=O)=O)c3)c2c1)N(C)C (racemic) | 2500 nM | > 10 µM | 19 ×10⁻⁶ cm/s | 1.4 µg/mL (≈ 2.93 µM) | 4800 ng/mL | 3000 ng·h/mL | 130 ng/mL | 140 ng·h/mL | 10% | 66% | 46% | Non-toxic | Non-toxic | Non-toxic | Toxic | Dose-dependent effect | 660 nM
10 µM | > 50 µM | NS(=O)(=O)c1cccc(-c2n[nH]c3ccc(NC(=O)C(c4ccsc4)N4CCCC4)cc23)c1 (racemic) | 900 nM | > 10 µM | 4.2 ×10⁻⁶ cm/s | 9 µg/mL (≈ 18.7 µM) | – | – | – | – | – | – | – | – | – | – | – | – | 90 nM

Reference: ChEMBL document CHEMBL3352261, “Discovery of inhibitors of the mitotic kinase TTK based on N-(3-(3-sulfamoylphenyl)-1H-indazol-5-yl)-acetamides and carboxamides” (Bioorg Med Chem, 2014)
